Data published in ChEMBL document CHEMBL3751849, “Design, Synthesis, and Biological Characterization of Novel Mitochondria Targeted Dichloroacetate-Loaded Compounds with Antileukemic Activity” (J Med Chem, 2016).
Active and inactive are the calls of the source. The calls are words filed in the database; no cut-off is given here.

Assays:
[1] = (§1) Cytotoxicity against human MEC1 cells after 48 hrs by MTT assay; assay type: functional, cell-based; details: MEC1, 48 h
Summary of the method: (§2)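 Cells seeded at 1 × 10^6 cells/mL. JVM-2, MAVER and HL-60 were grown in RPMI-1640; MEC-1 and MEC-2 were grown in IMDM. Primary cells were grown in RPMI-1640. All media carried 10% FBS, L-glutamine and penicillin/streptomycin. Test agents were added at 3–300 μM, and DCA at 1–30 mM.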

[2] = tested on: MEC1; experiment: as §1; assay type: functional, cell-based; summary of the method: as §2
[3] = (§3) Cytotoxicity against human MEC2 cells after 48 hrs by MTT assay; assay type: functional, cell-based; details: MEC2, 48 h; summary of the method: as §2
[4] = tested on: MEC2; experiment: as §3; assay type: functional, cell-based; summary of the method: as §2
[5] = tested on: JVM-2; experiment: Induction of apoptosis in human JVM2 cells assessed as early apoptotic cells at 300 uM after 48 hrs by annexin V-FITC/PI-staining based FACS analysis (reference value: 1.6%); assay type: functional
[6] = tested on: JVM-2; experiment: Induction of apoptosis in human JVM2 cells assessed as late apoptotic cells at 300 uM after 48 hrs by annexin V-FITC/PI-staining based FACS analysis (reference value: 11%); assay type: functional
[7] = Induction of apoptosis in human primary B-CLL cells assessed as early apoptotic cells at 300 uM after 48 hrs by annexin V-FITC/PI-staining based FACS analysis (reference value: 10.7%); assay type: functional
[8] = Induction of apoptosis in human primary B-CLL cells assessed as late apoptotic cells at 300 uM after 48 hrs by annexin V-FITC/PI-staining based FACS analysis (reference value: 8.5%); assay type: functional
[9] = Upregulation of p21 mRNA expression in human primary B-CLL cells at 300 uM after 24 to 48 hrs by qRT-PCR analysis; assay type: functional, cell-based
[10] = tested on: B-CLL; experiment: Induction of p21 protein level in human primary B-CLL cells at 300 uM after 24 to 48 hrs by Western blot analysis; assay type: functional, cell-based
Summary of the method: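 Primary B-CLL patient cells treated 24 or 48 h, lysed and analysed by Western blot using anti-p21 (C-19) antibody to detect p21 protein induction.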

[11] = tested on: Plasma; experiment: Metabolic stability in BALB/c mouse plasma assessed as compound remaining at 57 mg/kg, sc after >5 hrs by HPLC-MS analysis; assay type: ADME, organism-based; details: in vivo
Summary of the method: (§4)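 Female BALB/c mice, 8 weeks old (n = 12), received one sc dose of 57 mg/kg in 200 μL PBS/25% DMSO. Tail-vein blood was drawn at 1, 2.5, 4, 5.5, 7, 16 and 24 h, and plasma was stored at −80 °C. Plasma (100 μL) was diluted in 300 μL acetonitrile/water/TFA and filtered. It was then analysed by nano-HPLC-MS on a C-18 column, using a 15-min water-to-acetonitrile gradient with 0.1% formic acid.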

[12] = tested on: Plasma; experiment: Retention time in BALB/c mouse plasma at 57 mg/kg, sc after 4 hrs by HPLC-MS analysis; assay type: ADME, organism-based; details: in vivo; summary of the method: as §4
[13] = tested on: Leukemia cell; experiment: Reduction in basal oxygen consumption rate of mitochondria in human leukemia cells at 300 uM after 3 hrs by seahorse analyzer; assay type: functional
Summary of the method: (§5)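 Leukemic cells were treated for 3 h at 300 μM, then plated at 3 × 10^5 cells/well on poly-L-lysine. They were held 1 h at 37 °C without CO2 and run on an XFe96 Mito stress test. Additions were made sequentially: oligomycin 1.0 μM, FCCP 1.0 μM, then antimycin A plus rotenone at 1.0 μM each. OCR was expressed as pmol O2/min and normalized to cell number. Coupling efficiency and spare capacity were calculated after subtracting non-mitochondrial OCR. Data are from six independent experiments.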

[14] = tested on: Leukemia cell; experiment: Reduction in maximal oxygen consumption rate of mitochondria in human leukemia cells pretreated at 300 uM for 3 hrs followed by FCCP addition by seahorse analyzer; assay type: functional; summary of the method: as §5
[15] = tested on: Leukemia cell; experiment: Reduction in mitochondrial coupling efficiency in human leukemia cells pretreated at 300 uM for 3 hrs followed by antimycin A/rotenone addition by seahorse analyzer; assay type: functional, cell-based; summary of the method: as §5
[16] = Cell cycle arrest in human JVM2 cells assessed as accumulation at S phase at 300 uM after 48 hrs by BrdU/PI-staining based FACS analysis (reference value: 40%); assay type: functional; details: JVM-2
[17] = tested on: Plasma; experiment: Drug metabolism in BALB/c mouse plasma at 57 mg/kg, sc after >5 hrs by HPLC-MS analysis; assay type: ADME, organism-based; details: in vivo; summary of the method: as §4
[18] = tested on: Leukemia cell; experiment: Reduction in mitochondrial spare respiratory capacity in human leukemia cells pretreated at 300 uM for 3 hrs followed by antimycin A/rotenone addition by seahorse analyzer; assay type: functional, cell-based; summary of the method: as §5
[19] = (§6) Cytotoxicity against human JVM2 cells after 48 hrs by MTT assay; assay type: functional, cell-based; details: JVM-2, 48 h; summary of the method: as §2
[20] = tested on: JVM-2; experiment: as §6; assay type: functional, cell-based; summary of the method: as §2
[21] = tested on: PBMC; experiment: Cytotoxicity against human PBMC cells after 48 hrs by MTT assay; assay type: cell-based; summary of the method: as §2
[22] = (§7) Cytotoxicity against human HL60 cells after 48 hrs by MTT assay; assay type: functional, cell-based; details: HL-60, 48 h; summary of the method: as §2
[23] = tested on: HL-60; experiment: as §7; assay type: functional, cell-based; summary of the method: as §2
[24] = (§8) Cytotoxicity against human Maver1 cells after 48 hrs by MTT assay; assay type: functional, cell-based; details: Maver1, 48 h; summary of the method: as §2
[25] = tested on: Maver1; experiment: as §8; assay type: functional, cell-based; summary of the method: as §2
[26] = Cytotoxicity against human HL60 cells at 3 to 300 uM after 48 hrs by MTT assay; assay type: cell-based; details: hl-60, 48 h; summary of the method: as §2
[27] = Cytotoxicity against human MEC1 cells at 3 to 300 uM after 48 hrs by MTT assay; assay type: cell-based; details: mec1, 48 h; summary of the method: as §2
[28] = Cytotoxicity against human JVM2 cells at 3 to 300 uM after 48 hrs by MTT assay; assay type: cell-based; details: jvm-2, 48 h; summary of the method: as §2
[29] = Cytotoxicity against human Maver1 cells at 3 to 300 uM uM after 48 hrs by MTT assay; assay type: cell-based; details: maver1, 48 h; summary of the method: as §2
[30] = Cytotoxicity against human MEC2 cells at 3 to 300 uM after 48 hrs by MTT assay; assay type: cell-based; details: mec2, 48 h; summary of the method: as §2
[31] = Cytotoxicity against human HL60 cells at 30 uM after 48 hrs by MTT assay; assay type: cell-based; details: hl-60, 48 h; summary of the method: as §2
[32] = Cytotoxicity against human JVM2 cells at 30 uM after 48 hrs by MTT assay; assay type: cell-based; details: jvm-2, 48 h; summary of the method: as §2
[33] = Cytotoxicity against human Maver1 cells at 30 uM after 48 hrs by MTT assay; assay type: cell-based; details: maver1, 48 h; summary of the method: as §2
[34] = Cytotoxicity against human MEC1 cells at 30 uM after 48 hrs by MTT assay; assay type: cell-based; details: mec1, 48 h; summary of the method: as §2
[35] = Cytotoxicity against human MEC2 cells at 30 uM after 48 hrs by MTT assay; assay type: cell-based; details: mec2, 48 h; summary of the method: as §2
[36] = tested on: JVM-2; experiment: Induction of apoptosis in human JVM2 cells assessed as early apoptotic cells at 10 mM after 48 hrs by annexin V-FITC/PI-staining based FACS analysis (reference value: 1.6%); assay type: functional
Summary of the method: (§9)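 JVM-2 cells seeded at 1 × 10^6 cells/mL in RPMI-1640 with 10% FBS and treated 48 h. Annexin V-FITC/PI staining read by flow cytometry, giving percentage of apoptotic leukemic cells. Mean ± SD of at least three independent experiments; p < 0.05 versus untreated cultures.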

[37] = tested on: JVM-2; experiment: Induction of apoptosis in human JVM2 cells assessed as late apoptotic cells at 10 mM after 48 hrs by annexin V-FITC/PI-staining based FACS analysis (reference value: 11%); assay type: functional; summary of the method: as §9
[38] = Induction of apoptosis in human primary B-CLL cells assessed as early apoptotic cells at 30 mM after 48 hrs by annexin V-FITC/PI-staining based FACS analysis (reference value: 10.7%); assay type: functional
[39] = Induction of apoptosis in human primary B-CLL cells assessed as late apoptotic cells at 30 mM after 48 hrs by annexin V-FITC/PI-staining based FACS analysis (reference value: 8.5%); assay type: functional
[40] = Cell cycle arrest in human JVM2 cells assessed as accumulation at S phase at 30 mM after 48 hrs by BrdU/PI-staining based FACS analysis (reference value: 40%); assay type: functional; details: JVM-2

Row | Structure (SMILES) | IC50 [1] [µM] | IC50 [3] [µM] | Activity [5] [%] | Activity [6] [%] | Activity [9] | Activity [10] | Activity [13] | Activity [16] [%] | IC50 [19] [µM] | IC50 [22] [µM] | IC50 [24] [µM] | Activity [26] | Activity [27] | Activity [28] | Activity [29] | Activity [30] | further results
1 | O=C(NCCN(CCNC(=O)C(Cl)Cl)CCNC(=O)C(Cl)Cl)C(Cl)Cl | 400 | 370 | 1.1 | 25.5 | Active | Active | Active | 22 | 410 | 340 | 550 |  |  |  |  |  | Activity [2]: Dose-dependent effect; Activity [4]: Dose-dependent effect; Activity [7]: 14.4%; Activity [8]: 42.8%; Stability [11]: Stable; Retention_time [12]: 0.455 min; Activity [14]: Active; Activity [15]: Active; Drug metabolism [17]: metabolite_notdetected; Activity [18]: Active; Activity [20]: Dose-dependent effect; IC50 [21]: 1260 µM; Activity [23]: Dose-dependent effect; Activity [25]: Dose-dependent effect
2 | C[N+](CCNC(=O)C(Cl)Cl)(CCNC(=O)C(Cl)Cl)CCNC(=O)C(Cl)Cl |  |  |  |  |  |  | inactive |  |  |  |  |  |  |  |  |  | 
3 | CC(C)(C)OC(=O)NCCN(CCNC(=O)OC(C)(C)C)CCNC(=O)OC(C)(C)C |  |  | 1.3 | 10.9 |  |  |  | 41 |  |  |  | Non-toxic | Non-toxic | Non-toxic | Non-toxic | Non-toxic | 
4 | CC(=O)OCC(COC(C)=O)(COC(C)=O)NC(=O)CCCCC[P+](c1ccccc1)(c1ccccc1)c1ccccc1.[Br-] |  |  |  |  |  |  |  |  |  |  |  |  |  |  |  |  | Activity [31]: Toxic; Activity [32]: Toxic; Activity [33]: Toxic; Activity [34]: Toxic; Activity [35]: Toxic
5 | CC(C)(C)OC(=O)NCC[N+](C)(CCNC(=O)OC(C)(C)C)CCNC(=O)OC(C)(C)C.[I-] |  |  |  |  |  |  |  |  |  |  |  | Non-toxic | Non-toxic | Non-toxic | Non-toxic | Non-toxic | 
6 | O=C(O)C(Cl)Cl [DICHLOROACETIC ACID] | 8290 | 12200 |  |  | Active | Active |  |  | 11500 | 13900 | 11800 |  |  |  |  |  | Activity [36]: 2.8%; Activity [37]: 26.8%; Activity [38]: 20.7%; Activity [39]: 45.4%; Activity [40]: 15%
